The results in this text go back to ChEMBL document CHEMBL1134556, “(-)3-[4-[2-(Phenoxazin-10-yl)ethoxy]phenyl]-2-ethoxypropanoic acid [(-)DRF 2725]: a dual PPAR agonist with potent antihyperglycemic and lipid modulating activity” (J Med Chem, 2001).

Each structure is given as a SMILES string.

Common to all, as to type: ADME, organism-based
Series [1] in a line: Pharmacokinetic parameter in Male Wistar rats at 10 mg/kg oral administration. The arrangement: dose 10 mg/kg, route oral. Conditions: rat, in vivo. In short, it runs like this:
(§1)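 Male Wistar rats; oral arm fasted 14 h, dosed as suspension in 0.25% CMC; IV arm given via tail vein in DMSO 6.6%/Cremophor ELP 6.6%/ethanol 3.3%/saline 83.3%. Retro-orbital blood drawn at 0.05, 0.5, 1, 2, 4, 6, 8, 10 and 21 h. Parameters include AUC0-∞, Cmax, Tmax, Kel, T1/2, Vd, Cl, f. Mean ± SD, n = 4.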

Series [2] can be described thus: (§2) Pharmacokinetic parameter in Male Wistar rats at 3 mg/kg intravenous administration. Also noted: dose 3 mg/kg, route intravenous. The conditions noted are these: rat, in vivo. Summed up: as §1
For a further series, the system named is Rattus norvegicus. The series is described as §2. The conditions noted are these: in vivo. Also noted: dose 3 mg/kg, route intravenous. In short, it runs like this: as §1

On to `CCO[C@@H](Cc1ccc(OCCN2c3ccccc3Oc3ccccc32)cc1)C(=O)O` [RAGAGLITAZAR], for which, in series [1], the AUC (as a rule, the area under the concentration-time curve, a measure of exposure) was found to be 71400 ng·h/mL; the Cmax (usually the maximum level reached in the sampled fluid or tissue) amounted to 17200 ng/mL; the Tmax – broadly, the time from dosing to the highest level – is 1.5 h; the bioavailability (as a rule, dose-corrected exposure relative to a reference, in per cent) came out at 77%. Further, in series [1], the half-life (as a rule, the time needed for the level to fall by half in the phase considered) is 2.81 h and the k el was 6.94e-05 s⁻¹. For the same compound, in series [2], the AUC is 27800 ng·h/mL; the Cmax was 18300 ng/mL; the clearance (usually a measure of how efficiently the substance is removed, as volume per time) was 0.355 mL/min; the half-life was 4.69 h. This compound had a k el in series [2] of 4.17e-05 s⁻¹. Moreover, the Vd – broadly, the apparent volume that relates the amount in the body to the concentration in plasma or blood – in the series with Rattus norvegicus was 36.92 mL.
